# From PubChem
# Ins promoter up = MIN6 insulin promoter up-regulation; MIN6 insulin promoter-GFP reporter, high-content imaging; active compounds read high; z-score at 5 µM; 0.3% of 190,000 active; AID 1625;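 active = z-score above 3 at 5 µM with at least 500 cells counted in the well; inconclusive = wells under 500 cells, flagged as cytotoxic or low count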
# Dynein transport = blocks dynein driven cargo transport along microtubules; 3617.4 mouse cells, GR-EGFP nuclear translocation imaging; test concentration mostly 20 µM; stimulated with dexamethasone, 1 µM; active compounds read low; z-score, hits read low; 0.47% of 220,000 active; AID 1381;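 active = plate z-score of nuclear minus cytoplasmic receptor signal below a set negative limit, without overly bright fluorescence or cell loss, cut at about -3.5 in these data, passing the limit was not always enough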;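 note: z-score of nuclear minus cytoplasmic ring GR-EGFP intensity difference per well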
#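 Also added: dexamethasone, 1.0 µM final. Medium: tet-free, stripped-serum medium. Detection: fixed, Hoechst-stained cells imaged at 10x for EGFP. Read-out: nuclear-to-cytoplasmic GR-EGFP distribution per well. Times: induction 48 h, compound 1 h, agonist 30 min.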
# Autophagy mod = autophagy modulation, high-content screen. calls only at 10 µM (by protocol). 0.98% of 190,000 active. MEF GFP-LC3 puncta imaging; test concentration mostly 10 µM;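 active = percentage of spot-positive cells more than 3 SD above its plate mean, without a fluorescence outlier flag or 80% toxicity; inconclusive = no clear call, values can overlap the other calls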;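 note: spot-positive cell cutoff set from DMSO-treated cells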
# Insulin prom inh = TRM-6 insulin promoter activity inhibition; TRM-6 cells (human fetal islet line), insulin promoter-eGFP reporter, imaging; reporter expression induced with tamoxifen; AID 1273; inhibition, % at 2 µM; 0.9% of 130,000 active;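 active = inhibition above the mean plus 3 SD, with well images judged a real hit on visual review, cut at about 60% in these data, passing the limit was not always enough; inconclusive = inhibition over the cutoff but images rejected on review; inactive = inhibition not above the cutoff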
# PERK inh = human PERK inhibition, primary cell-based screen; AID 1416; CHO PERK-DD fusion, SEAP luminescence translation reporter; 0.17% of 220,000 active; inhibition, % at 5.6 µM; Q9NZJ5;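 active = inhibition above the mean inhibition of all tested compounds plus 3 SD, set separately per screening campaign, cut at about 2.9% in these data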;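 note: PERK kinase domain activated by AP20187 dimerizer at 100 nM; 0% = DMSO with dimerizer and 100% = rapamycin at 8.4 µM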
# Target sequence (Q9NZJ5 whole entry, looked up, the tested form may be a part): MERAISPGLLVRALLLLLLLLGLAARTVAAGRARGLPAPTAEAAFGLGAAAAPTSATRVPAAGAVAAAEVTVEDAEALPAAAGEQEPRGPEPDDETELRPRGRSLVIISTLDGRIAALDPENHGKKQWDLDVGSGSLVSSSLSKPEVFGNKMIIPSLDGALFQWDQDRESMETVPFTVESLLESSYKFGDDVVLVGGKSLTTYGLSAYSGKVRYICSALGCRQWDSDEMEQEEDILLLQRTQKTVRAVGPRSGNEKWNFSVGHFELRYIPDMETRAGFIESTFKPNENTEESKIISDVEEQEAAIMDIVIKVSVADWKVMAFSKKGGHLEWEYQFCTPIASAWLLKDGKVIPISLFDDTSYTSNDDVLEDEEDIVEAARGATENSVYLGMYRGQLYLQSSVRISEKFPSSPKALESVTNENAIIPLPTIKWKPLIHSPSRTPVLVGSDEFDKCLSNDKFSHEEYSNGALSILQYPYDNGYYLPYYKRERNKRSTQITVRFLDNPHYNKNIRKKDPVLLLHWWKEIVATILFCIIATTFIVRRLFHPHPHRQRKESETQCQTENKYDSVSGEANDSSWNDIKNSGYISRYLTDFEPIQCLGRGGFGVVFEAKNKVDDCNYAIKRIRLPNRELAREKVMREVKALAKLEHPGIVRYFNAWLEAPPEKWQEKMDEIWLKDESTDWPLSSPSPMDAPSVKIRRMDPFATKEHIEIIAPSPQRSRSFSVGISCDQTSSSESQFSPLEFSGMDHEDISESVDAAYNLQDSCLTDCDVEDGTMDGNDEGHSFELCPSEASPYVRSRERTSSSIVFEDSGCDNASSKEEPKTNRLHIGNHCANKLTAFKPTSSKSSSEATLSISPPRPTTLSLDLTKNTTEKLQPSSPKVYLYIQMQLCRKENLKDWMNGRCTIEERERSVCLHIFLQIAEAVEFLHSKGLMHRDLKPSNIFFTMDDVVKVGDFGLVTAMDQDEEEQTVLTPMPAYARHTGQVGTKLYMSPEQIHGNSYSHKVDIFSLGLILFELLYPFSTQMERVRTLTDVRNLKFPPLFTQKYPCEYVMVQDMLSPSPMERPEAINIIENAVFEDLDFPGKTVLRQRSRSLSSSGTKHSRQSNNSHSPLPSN
# * marks the source's active call; other numbers are inactive results; i = inactive; ? = inconclusive; / = no result given; + = active, no number. Only some compounds are listed: those with a hit (about 2.1% of all), similar ones and a draw of the others.
SMILES,Ins promoter up,Dynein transport,Autophagy mod,Insulin prom inh,PERK inh
Cc1[nH]n(-c2ccccc2)c(=O)c1C(c1ccc(O)c([N+](=O)[O-])c1)c1c(C)[nH]n(-c2ccccc2)c1=O,/,-0.19,i,77*,0
CC1CCN(c2c(NCC3CCC(C(=O)NCCCc4ccccc4)CC3)c(=O)c2=O)CC1 (stereo not given),-0.17,0.1,/,/,1
C#CCOC(=O)C(NC(=O)c1ccccc1)=C1CCCCC1,-0.18,2.4,i,-29,-1
COc1ccc(Br)cc1/C=C/C(=O)Nc1ccc2ccccc2c1,-1.2,0.61,i,17,-2
O=C(Nc1nnc(SCC(=O)N2CCCCC2)s1)C1CCCCC1,/,-0.35,i,73*,1
C=CCc1ccc2oc(C(=O)OCC)cc(=O)c2c1O,-0.18,-0.32,/,/,2
COc1ccc(-c2cc(C(F)(F)F)c(C#N)c(SCC(=O)Nc3ccccc3C#N)n2)cc1,0.35,0.14,+,-46,1
CCNC(=S)N=Nc1c(O)[nH]c2ccc(C(C)C)cc12,-1.6,0.078,i,64*,-1
CCNc1nc(Cl)nc(NCCOc2ccc(C)cc2)n1,-0.52,-0.27,i,0,-1
COc1ccc(NC(=O)Cn2c(CCC(=O)O)ccc2-c2ccc(C)cc2)cc1,0.42,-0.4,i,/,2
O=C(NCc1ccc(Cl)cc1)C(=O)NCC1OCCN1C(=O)c1ccc(Cl)cc1 (stereo not given),/,-0.27,i,69*,1
Cc1c(/C=N/Nc2ccc([N+](=O)[O-])cn2)c2ccccc2n1Cc1ccccc1,1.4,0.11,/,/,1
C=CCNC(=O)Nc1ccc(F)cc1F,0.08,2.2,i,/,3.4*
O=C(Nc1cccnc1)NC1CCCCC1,0.57,0.52,i,40,0
CCCCCCc1cc2cc(-c3nnc(-c4ccccc4OC)o3)c(=O)oc2cc1O,8.9*,-0.45,?,-22,1
CC(C)(C)OC(=O)N[C@@H](Cc1ccccc1)c1nnc(S(=O)(=O)Cc2ccccc2)o1,-0.08,-4.3*,i,46,1
Cn1nccc1C(=O)c1ccc(Cl)cc1,0.15,-0.28,i,41,3.1*
Cc1ccc(OCc2ccc(C(=O)O)o2)c([N+](=O)[O-])c1,0.19,-0.55,i,-16,1
C=CCn1c(SCc2csc(-c3ccc(Cl)cc3)n2)nnc1-c1ccccc1OC,-0.54,-0.57,i,/,0
CCOC(=O)N1CCN(C(=O)CCN2C(=O)COc3ccccc32)CC1,-1.1,0.14,i,79*,2
CC(=O)NC(Cc1ccc(C)cc1)C(=O)NC1CCN(C(=O)c2ccc([N+](=O)[O-])cc2)CC1 (stereo not given),0.09,0.09,i,/,2
O=C1C=CC(=O)N1CCCCCCN1C(=O)C=CC1=O,-0.78,-4*,i,/,0
O=C(N/N=C/c1ccc[nH]1)c1ccccc1[N+](=O)[O-],0.07,1.5,i,-10,1
O=C1CN(c2nc(-c3cccs3)nc3sc4c(c23)CCCC4)CCN1,-0.74,0.43,+,/,0
CCCCn1c2nc3ccccc3nc2c2c(=O)n(-c3ccccc3)cnc21,-0.74,2.1,i,0,0
SMILES,Ins promoter up,Dynein transport,Autophagy mod,Insulin prom inh,PERK inh
O=[N+]([O-])c1cc2c(cc1/C=N/Nc1nc(Nc3ccccc3)nc(N3CCCCC3)n1)OCO2,/,0.71,+,-18,1
CCOc1ccc(-n2c(C)c(C(C)=O)c(C(C)=O)c2C)cc1,/,-0.69,+,-160,0
CCOC(=O)C1CCN(S(=O)(=O)c2ccc(OC)c(Cl)c2)CC1,-0.2,0.63,i,-18,-1
CC(C)(C)NC(=O)/C=C/c1cccc(C(F)(F)F)c1,0.78,-0.67,i,60*,2
O=C(Nc1nc2ccccc2s1)c1cc2c(s1)-c1ccccc1OC2,-0.78,i,+,/,1
COC(=O)c1ccc(-n2c(C)nc(=O)c(-c3ccccc3)c2C)cc1,0.66,-0.29,i,72*,1
O=C1S/C(=C\c2ccc(N3CCOCC3)o2)C(=O)N1c1ccccc1,/,-1.4,+,/,2
O=C(O)c1cc(NC(=O)c2ccccc2[N+](=O)[O-])ccc1O,0.88,0.64,i,29,0
C(=C1/CCCC2=C1Nc1ncnn1C2c1ccccc1)/c1ccccc1 (stereo not given),0.11,1.3,i,73*,0
